Results: ChEMBL document CHEMBL6092133, “Enhancing the therapeutic window for Spectinamide anti-tuberculosis Agents: Synthesis, Evaluation, and activation of phosphate prodrug 3408” (Bioorg Med Chem Lett, 2024)

Columns and labels:
[1] = Drug uptake in female BALB/c mouse plasma infected with Mycobacterium tuberculosis Erdman harboring pFCA-LuxAB plasmid at 400 mg/kg, SC measured after 15 mins; type: ADME, organism-based; conditions: in vivo, 0.25 h
In short: (§1)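 Plasma was sampled from infected BALB/c mice in the acute efficacy study 15 min and 8 h after a 400 mg/kg dose. Parent drug and prodrug levels were each quantified in the prodrug-treated and parent-treated groups.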

[2] = system: Mycobacterium tuberculosis; experiment: (§2) Antibacterial activity against Mycobacterium tuberculosis Erdman harboring pFCA-LuxAB plasmid infected in female BALB/c mouse model assessed as log reduction in bacterial burden in lung at 400 mg/kg, SC administered once daily for 12 days starting from day 7 and measured 3 days post last treatment relative to untreated control; type: functional; conditions: time 15 day
In short: (§3)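 BALB/c mice given a low-dose aerosol infection with M. tuberculosis Erdman pFCA-LuxAB. Dosing ran once daily for 12 consecutive days from day 7 post-infection: 10 mg/kg orally or 400 mg/kg, as the line states. Lung bacterial burden (log10 CFU) was compared with untreated control, six mice per group.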

[3] = Drug uptake in female BALB/c mouse plasma infected with Mycobacterium tuberculosis Erdman harboring pFCA-LuxAB plasmid at 400 mg/kg, SC measured after 8 hrs; type: ADME, organism-based; conditions: in vivo; in short: as §1
[4] = (§4) Prodrug conversion in female BALB/c mouse plasma infected with Mycobacterium tuberculosis Erdman harboring pFCA-LuxAB plasmid assessed as 2-(5-chloropyridin-2-yl)-N-((2R,4R,4aS,5aR,6S,7S,8R,9S,9aR,10aS)-4a,7,9-trihydroxy-2-methyl-6,8-bis(methylamino)decahydro-2H-benzo[b]pyrano[2,3-e][1,4]dioxin-4-yl)acetamide formation at 400 mg/kg, SC measured after 15 mins; type: ADME, organism-based; conditions: in vivo, 0.25 h; in short: as §1
[5] = as §4, with “8 hrs” for “15 mins”; type: ADME, organism-based; conditions: in vivo; in short: as §1
[6] = system: Mycobacterium tuberculosis; experiment: as §2, with “10” for “400”, “po” for “SC”; type: functional; conditions: time 15 day; in short: as §3

| SMILES | Drug uptake [1] | log(activity) [2] | Drug uptake [3] | Drug metabolism [4] | Drug metabolism [5] | log(activity) [6] |
| --- | --- | --- | --- | --- | --- | --- |
| CN[C@@H]1[C@H](O)[C@H](NC)[C@H]2O[C@]3(O)[C@H](O[C@@H]2[C@H]1O)O[C@H](C)C[C@H]3NC(=O)Cc1ccc(O)cn1 | Active | 1.13 | Active | – | – | – |
| CN[C@@H]1[C@H](O)[C@H](NC)[C@H]2O[C@]3(O)[C@H](O[C@@H]2[C@H]1O)O[C@H](C)C[C@H]3NC(=O)Cc1ccc(OP(=O)(O)O)cn1 | Active | 1.11 | – | metabolite_detected | metabolite_detected | – |
| CO[C@H]1/C=C/O[C@@]2(C)Oc3c(C)c(O)c4c(O)c(c(/C=N/N5CCN(C)CC5)c(O)c4c3C2=O)NC(=O)/C(C)=C\C=C\[C@H](C)[C@H](O)[C@@H](C)[C@@H](O)[C@@H](C)[C@H](OC(C)=O)[C@@H]1C [RIFAMPIN] | – | – | – | – | – | 1.21 |
